Results gathered from unrelated publications.
Each line is one published result; the experiments were not run side by side.
FGFR2: Fibroblast growth factor receptor 2 (FGFR2, Homo sapiens, UniProt P21802)
FGFR2 N549H: Fibroblast growth factor receptor 2 (FGFR2, Homo sapiens, UniProt P21802, N549H)

With CC(C)(O)[C@H]1CC[C@H](Nc2ccc3ncc(-c4cccc(C(F)(F)F)c4)n3n2)CC1 the remaining activity was 98.3% (FGFR2; enzyme activity; inhibitor; 1 µM).
Nc1nc(Nc2ccc(S(N)(=O)=O)cc2)nn1C(=O)c1c(F)cccc1F has a remaining signal of 79.7% (FGFR2; cell-free assay; 0.5 µM).
CCCOc1ccc(OC)c(F)c1C(=O)c1ccc(C(=O)N[C@@H]2CNC[C@H]2NC(=O)c2ccc3[nH]ncc3c2)cc1 gave a remaining activity of 70% (FGFR2; enzyme activity; inhibitor; 10 µM).
For Cc1nc(C2CCN(C(=O)c3ccc(OC(F)(F)F)cc3N)CC2)c2ncc(N3CCN(C)CC3)cc2n1, the remaining binding was 100% (FGFR2; cell-free assay; competition with immobilised ligand; 1 µM).
For Cc1ccc(NC(=O)c2ccc(CN3CCN(C)CC3)cc2)cc1Nc1nc(-c2cccnc2)cs1, the remaining signal was 100% (FGFR2; cell-free assay; 0.5 µM).
For CO[C@@H](C)c1c(Nc2ccc([C@H](N(C)C(=O)C3CCS(=O)(=O)CC3)C(F)(F)F)cc2)cnc2cc(Cl)nn12, the remaining binding was 91% (FGFR2; cell-free assay; competition with immobilised ligand; 1 µM).
For CCN(CC)CCNC(=O)c1c(C)[nH]c(/C=C2\C(=O)Nc3ccc(F)cc32)c1C, the inhibition was 36% (FGFR2; enzyme activity; inhibitor; 0.3 µM).
The remaining activity of CC(C)(C)c1nc(-c2cccc(NS(=O)(=O)c3c(F)cccc3F)c2F)c(-c2ccnc(N)n2)s1 is reported as 92% (FGFR2; enzyme activity; inhibitor; radiometric; 1 µM).
For O=C1NC(=O)c2cc(Nc3ccc(F)cc3)c(Nc3ccc(F)cc3)cc21, the remaining signal was 102% (FGFR2; cell-free assay; 0.5 µM).
For Cc1ccc(NC(=O)c2ccc(C)c(C(F)(F)F)c2)cc1C#Cc1nn(C2CCC(O)CC2)c2ncnc(N)c12 (centres unmarked), the remaining signal was -1% (FGFR2 N549H; cell-free assay; 10 µM).
For Cc1cnc(NC2CCOCC2)nc1-n1cnc(C(=O)NC(CN)c2cc(F)cc(Cl)c2)c1 (centres unmarked), the remaining activity was 99% (FGFR2 N549H; enzyme activity; inhibitor; radiometric; 1 µM).
COc1cc(-c2cn(C3CCc4c(F)cccc4N(CC(F)(F)F)C3=O)nn2)ccc1-n1cnc(C)c1 (centres unmarked) gave a remaining binding of 100% (FGFR2; cell-free assay; competition with immobilised ligand; 1 µM).
CNC(=O)c1cc(Oc2ccc(NC(=O)Nc3ccc(Cl)c(C(F)(F)F)c3)cc2)ccn1 gave an inhibition of 66% (FGFR2; enzyme activity; inhibitor; 0.3 µM).
The remaining binding of C[C@@]1(Cc2ccc(C#N)cc2)C(=O)N(c2cc(Cl)cc(Cl)c2)c2ncc(C(=O)NC3(c4nc(C5CCC5)no4)CC3)n21 is reported as 100% (FGFR2; cell-free assay; competition with immobilised ligand; 1 µM).
For COc1cc(Cl)c(C(=O)N[C@@H](CN[C@H]2CC[C@@H](N)CC2)Cc2ccc(C#N)cc2)cc1-c1ccc(CN[C@H](C)c2ccc(C)cc2)o1, the remaining activity was 102% (FGFR2; enzyme activity; inhibitor; 1 µM).
COc1ccc(COc2ccc(Cc3cnc(N)nc3N)cc2OC)cc1 gave a remaining signal of 102% (FGFR2; cell-free assay; 0.5 µM).
CN(C)C1CCN(CC#Cc2nn(C3CCCC3)c3nc(NCc4ccccc4)ncc23)C1 (centres unmarked) gave an inhibition of 8% (FGFR2; enzyme activity; inhibitor; FRET; 1 µM).
CN(c1ccnc(CNc2nc(Nc3ccc4c(c3)CC(=O)N4)ncc2C(F)(F)F)n1)S(C)(=O)=O has a remaining binding of 59% (FGFR2; cell-free assay; competition with immobilised ligand; 1 µM).
The activity vs control of Cc1cc(NC(=O)c2cccc3cc(-c4cccc5[nH]nc(N)c45)ccc23)ccc1F is reported as 33% (FGFR2 N549H; enzyme activity; inhibitor; 0.1 µM).
CNc1cccc2cc(C(=O)Nc3ccc(C(=O)O)cc3)c(=O)[nH]c12 has an inhibition of -1% (FGFR2; enzyme activity; inhibitor; 10 µM).
CCc1ccccc1C(=O)Nc1n[nH]c2c(C)c(F)c(C3C(C#N)=C(C)N(C)C(C)=C3C#N)cc12 has a remaining binding of 83% (FGFR2; cell-free assay; competition with immobilised ligand; 1 µM).
With COc1cc2c(N3CCN(C(=O)Nc4ccc(OC(C)C)cc4)CC3)ncnc2cc1OCCCN1CCCCC1 the remaining signal was 99.8% (FGFR2; cell-free assay; 0.5 µM).
O=C(NCCCC1CCCCC1)c1ccc(CNC(=O)c2cnn(-c3ccccc3)c2C(F)(F)F)cc1 has a remaining binding of 100% (FGFR2; cell-free assay; competition with immobilised ligand; 0.1 µM).
With Cc1ccc(Nc2nccc(N(C)c3ccc4c(C)n(C)nc4c3)n2)cc1S(N)(=O)=O the inhibition was 99% (FGFR2; enzyme activity; inhibitor; 10 µM).
The remaining binding of C[C@@H]1CN(c2cc(-c3n[nH]c4ccc(OC5(C)CC5)cc34)ncn2)C[C@H](C)O1 is reported as 96% (FGFR2; cell-free assay; competition with immobilised ligand; 0.1 µM).
With O=C(Nc1cnn(-c2csc(C(=O)NC3COC3)c2)c1)Nc1ccccc1Cl the remaining activity was 95.6% (FGFR2; enzyme activity; inhibitor; 5 µM).
